Series [1] deals with Brain. Nature of the series: Biodistribution of rat brain at 20 MBq, iv after 30 mins post-injection in presence of cyclosporine A treated before compound infusion relative to basal level. The format is ADME, organism-based. As to conditions: in vivo, 0.5 h.
Series [2] has as its system Blood. The series can be described thus: Biodistribution in Bcrp1 knockout mouse blood assessed per gram of tissue at 42 +/- 6 MBq, iv after 20 mins by gamma counting. The conditions noted are these: in vivo.
The subject of series [3] is Blood. The series can be described thus: Biodistribution in wild type mouse blood assessed per gram of tissue at 42 +/- 6 MBq, iv after 20 mins by gamma counting. As to conditions: in vivo.
The test system of series [4] is Brain. The series can be described thus: Biodistribution in naive rat brain assessed per gram of tissue at 118 +/- 40 MBq, iv after 18 mins by positron emission tomography. The format is ADME, organism-based. The conditions noted are these: in vivo, 0.3 h. Summed up:
(§1)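 Naïve rats under 1.5-2% isoflurane with femoral artery and vein catheters; [11C]-tracer 118±40 MBq i.v. bolus over ~30 s; dynamic microPET. Scan 1: unlabeled compound 5 mg/kg i.v. at 60 min, then 90 min more acquisition; scan 2 given 2 h after unlabeled dose. Whole-brain TACs as %ID/g; arterial blood sampled serially and gamma counted. n=3, mean ± SD.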

In series [5] the test system is Brain. Nature of the series: Biodistribution in naive rat brain assessed per gram of tissue at 118 +/- 40 MBq, iv after 0.6 mins by positron emission tomography. Type of series: ADME, organism-based. The conditions noted are these: in vivo, 0.01 h. Summed up: as §1
Series [6] has as its system Brain. Nature of the series: Ratio of drug level in Bcrp1 knockout mouse brain to wild type mouse brain. The format is ADME, tissue-based. The conditions noted are these: in vivo. Summed up:
(§2)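 Wild-type FVB, Mdr1a/b(-/-) and Bcrp1(-/-) female mice (25-30 g), isoflurane-anesthetized and kept warm. [11C]-1 42±6 MBq i.v. bolus via tail vein, with a 60-min dynamic microPET scan started at injection. Whole-brain %ID/g read from time-activity curves at 18 min; knockout/wild-type ratios taken at 18 min; n=3; two-tailed unpaired t-test.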

For series [7], the system named is Brain. Nature of the series: Biodistribution in Mdr1a/b knockout mouse brain assessed per gram of tissue, iv after 18 mins. As to conditions: in vivo, 0.3 h.
Series [8] deals with Brain. Nature of the series: Biodistribution in Bcrp1 knockout mouse brain assessed per gram of tissue, iv after 18 mins. As to conditions: in vivo, 0.3 h.
Series [9] concerns Brain. The series can be described thus: Biodistribution in wild type mouse brain assessed per gram of tissue, iv after 18 mins. The conditions noted are these: in vivo, 0.3 h.
The nature of series [10]: Ratio of drug level in wild type mouse brain to naive rat brain. The format is ADME, tissue-based. As to conditions: in vivo. Summed up: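 Whole-brain %ID/g at 18 min after i.v. [11C]-1, from dynamic PET. Wild-type female FVB mice received 42±6 MBq via tail vein. Naive rats (baseline scan, before any unlabeled compound) received 118±40 MBq via femoral vein catheter. Both groups under isoflurane; n=3 each.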

Series [11] relates to Brain. The series can be described thus: Ratio of drug level in Mdr1a/b knockout mouse brain to wild type mouse brain. The format is ADME, tissue-based. As to conditions: in vivo. Summed up:
as §2

Series [12] deals with Blood. Nature of the series: Biodistribution in Mdr1a/b knockout mouse blood assessed per gram of tissue at 42 +/- 6 MBq, iv after 20 mins by gamma counting. As to conditions: in vivo.
Series [13] has as its system Blood. Nature of the series: Biodistribution in naive rat blood assessed per gram of tissue at 118 +/- 40 MBq, iv after 20 mins by gamma counting. The format is ADME, organism-based. The conditions noted are these: in vivo. Summed up: as §1
In series [14] the test system is Brain. Nature of the series: Ratio of drug level in naive rat brain at 118 +/- 40 MBq, iv administered 2 hrs after unlabeled elacridar infusion to drug level in naive rat brain at 118 +/- 40 MBq, iv administered before unlabeled elacridar infusion. Type of series: ADME, organism-based. The conditions noted are these: in vivo. Summed up: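 Naive rats under isoflurane with femoral artery and vein catheters; n=3. Scan 1: [11C]-1 118±40 MBq i.v. bolus over about 30 s, then dynamic PET. At 60 min, unlabeled 1 (5 mg/kg) i.v. over about 20 s, then 90 min more imaging. Scan 2 run 2 h after unlabeled dose. Whole-brain %ID/g at 18 min compared as scan 2/scan 1; two-tailed paired t-test.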

The species named for a further series is Rattus norvegicus. The conditions noted are these: Sprague-Dawley, 10 M.
Series [15] deals with Brain. The series can be described thus: Biodistribution in naive rat brain assessed per gram of tissue at 118 +/- 40 MBq, iv administered 2 hrs after unlabeled elacridar infusion measured after 18 mins by positron emission tomography. The conditions noted are these: in vivo, 0.3 h. Type of series: ADME, organism-based. Summed up:
as §1

For series [16], the system named is Brain. Nature of the series: Biodistribution in naive rat brain assessed per gram of tissue at 118 +/- 40 MBq, iv after 130 mins by positron emission tomography. Type of series: ADME, organism-based. As to conditions: in vivo. Summed up: as §1
In the next series the test system is Caco-2. The series can be described thus: Ratio of permeability from basolateral to apical side over apical to basolateral side in human Caco-2 cells.
The nature of series [17]: Inhibition of P-gp-mediated [3H]daunorubicin transport in Wistar rat hepatocytes by scintillation counting. The format is cell-based. As to conditions: hepatocyte.

In the case of `[11CH3]OC(=O)c1cnc2n1CCc1ccccc1C2=C1CCN(CCc2ccc(OCc3ccc4ccccc4n3)cc2)CC1`, the “fold change (FC)” value in the series with Brain [1] came to 6.
As to `COc1cc2c(cc1OC)CN(CCc1ccc(NC(=O)c3cccc4c(=O)c5cccc(O[11CH3])c5[nH]c34)cc1)CC2`, the Drug uptake in the series with Blood [2] is listed as 0.89 %ID; in the series with Blood [3], 0.97 %ID; in the series on Brain [4], 0.07 %ID; with Brain [5], 0.23 %ID; in the series on Brain [7] it was 1.8 %ID; with Brain [8] it was 0.9 %ID. Moreover, the Drug uptake in the series on Brain [9] is given as 0.72 %ID; in the series with Blood [12], 0.64 %ID; in the series with Blood [13] it was 0.02 %ID. For the same molecule, the Ratio stood at 1.3 with Brain [6], 10 in [10] and 2.5 in the series on Brain [11].
Take `COc1cc2c(cc1OC)CN(CCc1ccc(NC(=O)c3cccc4c(=O)c5cccc(OC)c5[nH]c34)cc1)CC2`: the Ratio in the series on Brain [14] was 5.4; in the series on Caco-2, below 2. In the series filed under Rattus norvegicus, the inhibition (as a rule, the percentage by which the read-out fell short of the control) came out at 63%. The Drug uptake in the series on Brain [15] was 0.4 %ID; in the series with Brain [16] it was 0.28 %ID. Also, the affinity in series [17], expressed as Ki, was 0.035 µM.

The record behind these values is ChEMBL document CHEMBL1156019, “Synthesis and small-animal positron emission tomography evaluation of [11C]-elacridar as a radiotracer to assess the distribution of P-glycoprotein at the blood-brain barrier” (J Med Chem, 2009).
